Test results as given in ChEMBL document CHEMBL5214909.

Experiments:
Huh-7 = experiment: Cytotoxicity against human Huh-7 cells by CytoTox 96 nonradioactive cytotoxicity assay; format: functional
How it was run: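 Confluent cells were exposed to compound at 1 to 100 μM for 72 h, and cytotoxicity was read with the CytoTox 96 nonradioactive kit. CC50 came from a variable-slope fit, averaged over at least two determinations.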

[1] = Inhibition of MERS-CoV 3CLpro; set-up: species or system Middle East respiratory syndrome-related coronavirus
[2] = target: Replicase polyprotein 1ab (Severe acute respiratory syndrome coronavirus 2, UniProt P0DTD1); experiment: Inhibition of SARS-CoV-2 3CLpro using FAM-SAVLQ/SG-QXL520 as substrate measured after 1 hr by fluorescence based microplate reader analysis
How it was run: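 The protease was full-length, codon-optimized SARS-CoV-2 3CLpro with an N-terminal His6 tag, expressed from pET-28a(+). It was preincubated with serial inhibitor dilutions or DMSO for 1 h at 37 °C in 20 mM HEPES pH 8, 200 mM NaCl, 0.4 mM EDTA, 60% glycerol and 6 mM DTT. Substrate was then added. Fluorescence (ex 480/em 520 nm) was read 1 h later, minus a no-protease background. IC50 came from a variable-slope fit, averaged over at least two determinations.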

SARS-CoV-2 = experiment: Antiviral activity against SARS-CoV-2 infected in African green monkey Vero E6 cells measured after 48 to 72 hrs; format: functional, organism-based; details: Severe acute respiratory syndrome coronavirus 2, Vero C1008

SMILES | CC50 (Huh-7) [µM] | IC50 [1] [µM] | IC50 [2] [µM] | EC50 (SARS-CoV-2) [µM]
CC(C)C[C@H](NC(=O)OCC1CC2CCC1C2)C(=O)N[C@H](C=O)C[C@@H]1CCNC1=O (single isomer, unassigned) | > 100 | 0.063 | – | –
[2H]C([2H])(OC(=O)N[C@@H](CC(C)C)C(=O)N[C@H](C=O)CC1CCNC1=O)C12CCC(CCCCC)(CC1)CC2 (single isomer, unassigned) | 20 | – | – | –
[2H]C([2H])(OC(=O)N[C@@H](CC(C)C)C(=O)N[C@@H](C[C@H]1CCNC1=O)C(O)S(=O)(=O)[O-])C12CC3CC(CC(O)(C3)C1)C2.[Na+] (stereo not given in full) | > 100 | – | 0.78 | –
[2H]C([2H])(OC(=O)N[C@@H](CC(C)C)C(=O)N[C@@H](CC1CCNC1=O)C(O)S(=O)(=O)O)C1CC2C=CCC(C2)C1 (single isomer, unassigned) | > 100 | – | – | –
[2H]C([2H])(OC(=O)N[C@@H](CC(C)C)C(=O)N[C@@H](C[C@H]1CCNC1=O)C(O)S(=O)(=O)[O-])C12CC3CC(CC(C3)C1)C2.[Na+] (stereo not given in full) | > 100 | – | 0.27 | –
CC(C)C[C@H](NC(=O)OCC1CC2CCC1C2)C(=O)N[C@@H](C[C@@H]1CCNC1=O)C(O)S(=O)(=O)O (single isomer, unassigned) | > 100 | 0.058 | – | –
CC(C)C[C@H](NC(=O)OC1CC2CCC(C1)N2C(=O)OCc1ccccc1)C(=O)N[C@H](C=O)C[C@H]1CCNC1=O (stereo not given in full) | > 100 | – | 0.39 | –
[2H]C([2H])(OC(=O)N[C@@H](CC(C)C)C(=O)N[C@H](C=O)C[C@H]1CCNC1=O)C1CC2CCCC(C2)C1 (stereo not given in full) | > 100 | – | 0.29 | –
[2H]C([2H])(OC(=O)N[C@@H](CC(C)C)C(=O)N[C@H](C=O)CC1CCNC1=O)C1CC2C=CCC(C2)C1 (single isomer, unassigned) | > 100 | – | – | –
CCCCCC12CCC(COC(=O)N[C@@H](CC(C)C)C(=O)N[C@H](C=O)C[C@@H]3CCNC3=O)(CC1)CC2 (single isomer, unassigned) | 21 | – | – | –
CC(C)C[C@H](NC(=O)OC1CC2CCC(C1)N2C(=O)OCc1ccccc1)C(=O)N[C@@H](C[C@H]1CCNC1=O)C(O)S(=O)(=O)O (stereo not given in full) | > 100 | – | 0.37 | –
CC(C)C[C@H](NC(=O)OCCC12CC3CC(CC(C3)C1)C2)C(=O)N[C@@H](C[C@H]1CCNC1=O)C(O)S(=O)(=O)O (stereo not given in full) | > 100 | – | 0.25 | –
CC(C)C[C@H](NC(=O)OCC1CC2CCCC(C2)C1)C(=O)N[C@H](C=O)C[C@H]1CCNC1=O (stereo not given in full) | > 100 | 0.052 | 0.18 | 0.035
[2H]C([2H])(OC(=O)N[C@@H](CC(C)C)C(=O)N[C@H](C=O)C[C@H]1CCNC1=O)C12CC3CC(CC(C3)C1)C2 | > 100 | – | 0.29 | –
[2H]C([2H])(OC(=O)N[C@@H](CC(C)C)C(=O)N[C@@H](CC1CCNC1=O)C(O)S(=O)(=O)O)C12CCC(CCCCC)(CC1)CC2 (single isomer, unassigned) | 23 | – | – | –
CC(C)C[C@H](NC(=O)OCCC12CC3CC(CC(C3)C1)C2)C(=O)N[C@H](C=O)C[C@H]1CCNC1=O | > 100 | – | 0.27 | –
CC(C)C[C@H](NC(=O)OCC12CC3CC(CC(C3)C1)C2)C(=O)N[C@@H](C[C@H]1CCNC1=O)C(O)S(=O)(=O)O (stereo not given in full) | > 100 | 0.053 | 0.15 | –
CC(C)C[C@H](NC(=O)OCC1C[C@@H]2C=CC[C@H](C1)C2)C(=O)N[C@@H](C[C@@H]1CCNC1=O)C(O)S(=O)(=O)O (single isomer, unassigned) | > 100 | – | – | –
CC(C)C[C@H](NC(=O)OC1CC2CCC(C1)N2C(=O)OC(C)(C)C)C(=O)N[C@@H](C[C@H]1CCNC1=O)C(O)S(=O)(=O)O (stereo not given in full) | > 100 | – | 1.71 | –
CCCCCC12CCC(COC(=O)N[C@@H](CC(C)C)C(=O)N[C@@H](C[C@@H]3CCNC3=O)C(O)S(=O)(=O)O)(CC1)CC2 (single isomer, unassigned) | 21 | – | – | –
CC(C)C[C@H](NC(=O)OCC1C[C@H]2CCC[C@@H](C1)C2)C(=O)N[C@@H](C[C@@H]1CCNC1=O)C(O)S(=O)(=O)O (single isomer, unassigned) | > 100 | 0.049 | – | 0.032
CC(C)C[C@H](NC(=O)OCC1CC2C=CC1C2)C(=O)N[C@@H](C[C@@H]1CCNC1=O)C(O)S(=O)(=O)O (single isomer, unassigned) | > 100 | – | – | –
CC(C)C[C@H](NC(=O)OCC1CC2C=CC1C2)C(=O)N[C@H](C=O)C[C@@H]1CCNC1=O (single isomer, unassigned) | > 100 | – | – | –
CC(C)C[C@H](NC(=O)OCC12CC3CC(CC(O)(C3)C1)C2)C(=O)N[C@@H](C[C@H]1CCNC1=O)C(O)S(=O)(=O)O (stereo not given in full) | > 100 | – | 1.03 | –
CC(C)C[C@H](NC(=O)OCC12CC3CC(CC(O)(C3)C1)C2)C(=O)N[C@H](C=O)C[C@H]1CCNC1=O | > 100 | – | 0.82 | –
CC(C)C[C@H](NC(=O)OCC1C[C@@H]2C=CC[C@H](C1)C2)C(=O)N[C@H](C=O)C[C@@H]1CCNC1=O (single isomer, unassigned) | > 100 | – | – | –
[2H]C([2H])(OC(=O)N[C@@H](CC(C)C)C(=O)N[C@H](C=O)C[C@H]1CCNC1=O)C12CC3CC(CC(O)(C3)C1)C2 | > 100 | – | 0.74 | –
CC(C)C[C@H](NC(=O)OCC12CC3CC(CC(C3)C1)C2)C(=O)N[C@H](C=O)C[C@H]1CCNC1=O | > 100 | 0.055 | 0.18 | –
CC(C)C[C@H](NC(=O)OC1CC2CCC(C1)N2C(=O)OC(C)(C)C)C(=O)N[C@H](C=O)C[C@H]1CCNC1=O (stereo not given in full) | > 100 | – | 1.9 | –
[2H]C([2H])(OC(=O)N[C@@H](CC(C)C)C(=O)N[C@@H](C[C@H]1CCNC1=O)C(O)S(=O)(=O)[O-])C1CC2CCCC(C2)C1.[Na+] (stereo not given in full) | > 100 | – | 0.29 | –
